From ChEMBL document CHEMBL3862029, “Discovery of 8-Membered Ring Sulfonamides as Inhibitors of Oncogenic Mutant Isocitrate Dehydrogenase 1” (ACS Med Chem Lett, 2016)
pEC50, pIC50: −log10 of the molar value. In brackets after ≈: the same amount, converted by molar mass. Activity calls are given as the source filed them. The rule behind the calls is not given here.

What was measured:
[1] = tested on: Isocitrate dehydrogenase [NADP] cytoplasmic (Homo sapiens), O75874 [R132H]; test: Inhibition of human C-terminal His8-tagged IDH1-R132H mutant expressed in Escherichia coli Rosetta cells assessed as inhibition of ketoreductase activity measured as NADPH consumption preincubated for 60 mins followed by addition of NADPH and alpha-KG as substrate measured after 50 mins using Mg2+ as cofactor in presence of tween-20 detergent by resazurin/diaphorase-coupled fluorescence analysis
Outline: (§1)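 IDH1-R132H–Mg2+ ketoreductase assay reading NADPH consumption through a diaphorase-coupled fluorescence reaction. Buffer contained 0.01% Tween 20 against aggregation. Primary screen at 15 μM in duplicate, with positives set at ≥60% inhibition in both replicates. Retests were in 8-point dose.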

[2] = target: T1, Isocitrate dehydrogenase [NADP] cytoplasmic (Homo sapiens, UniProt O75874, R132H); test: Inhibition of human C-terminal His8-tagged IDH1-R132H mutant expressed in Escherichia coli Rosetta assessed as inhibition of ketoreductase activity by measuring NADPH consumption preincubated for 60 mins followed by addition of alpha-KG as substrate measured after 50 mins in presence of NADPH and Mg2+ by resazurin based diaphorase-coupled fluorescence assay; outline: as §1
Target sequence in this assay (O75874 2-414 R132H limits assumed): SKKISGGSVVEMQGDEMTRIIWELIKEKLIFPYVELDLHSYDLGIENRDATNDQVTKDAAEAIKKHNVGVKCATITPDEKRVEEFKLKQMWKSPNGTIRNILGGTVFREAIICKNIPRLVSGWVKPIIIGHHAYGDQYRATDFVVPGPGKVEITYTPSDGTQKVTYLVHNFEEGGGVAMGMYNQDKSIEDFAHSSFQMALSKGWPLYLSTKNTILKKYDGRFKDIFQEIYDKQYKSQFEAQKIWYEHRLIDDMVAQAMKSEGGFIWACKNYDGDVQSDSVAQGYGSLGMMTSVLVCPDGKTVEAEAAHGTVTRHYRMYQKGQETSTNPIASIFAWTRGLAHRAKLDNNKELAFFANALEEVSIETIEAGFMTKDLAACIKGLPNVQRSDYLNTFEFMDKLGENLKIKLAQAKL

[3] = target: Isocitrate dehydrogenase [NADP] cytoplasmic (Homo sapiens, UniProt O75874, R132C); test: (§2) Inhibition of human C-terminal His8-tagged IDH1-R132C mutant expressed in Escherichia coli Rosetta assessed as inhibition of ketoreductase activity by measuring NADPH consumption preincubated for 10 mins followed by addition of NADPH and alpha-KG as substrate by fluorescence method
[4] = target: Isocitrate dehydrogenase [NADP] cytoplasmic (Homo sapiens, UniProt O75874); test: Inhibition of wild type human C-terminal His8-tagged IDH1 expressed in Escherichia coli Rosetta cells assessed as reduction in isocitrate to alpha-KG conversion preincubated for 15 mins followed by substrate addition in presence of NADP+ by resazurin based diaphorase-coupled fluorescence assay
Outline: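 Wild-type IDH1 activity read as NADPH production from NADP+ and isocitrate, through a diaphorase-coupled fluorescence reaction analogous to the primary screen.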

[5] = tested on: Isocitrate dehydrogenase [NADP] cytoplasmic (Homo sapiens), O75874 [R132H]; test: Inhibition of human C-terminal His8-tagged IDH1-R132H mutant expressed in Escherichia coli Rosetta cells assessed as change in melting temperature at 5 uM measured over 20 mins using SYPRO orange dye by DSF analysis
Outline: (§3)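 Differential scanning fluorimetry of recombinant enzyme, giving melting temperature shift with compound present. Mean of 3 independent experiments, each with 7 replicates.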

[6] = tested on: Isocitrate dehydrogenase [NADP] cytoplasmic (Homo sapiens), O75874 [R132C]; test: Inhibition of human C-terminal His8-tagged IDH1-R132C mutant expressed in Escherichia coli Rosetta cells assessed as change in melting temperature at 5 uM measured over 20 mins using SYPRO orange dye by DSF analysis; outline: as §3
[7] = tested on: Isocitrate dehydrogenase [NADP] cytoplasmic (Homo sapiens), O75874 [R132H]; test: (§4) Inhibition of IDH1-R132H mutant (unknown origin) expressed in human HA1EM cells assessed as suppression of R-2HG secretion measured after 72 hrs by LC-MS/MS analysis; type: cell-based
Outline: (§5)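 HA1E-M cells (HEK-293 derivative) engineered to overexpress IDH1-R132H and release R-2HG into growth media. Compound treatment for 72 h, then R-2HG in conditioned media measured by LC-MS. Values normalized to DMSO-treated controls; EC50 from three independent experiments, each run in triplicate.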

[8] = target: T1, Isocitrate dehydrogenase [NADP] cytoplasmic; test: as §4; type: cell-based; outline: as §5
Target sequence in this assay (O75874 whole entry R132H): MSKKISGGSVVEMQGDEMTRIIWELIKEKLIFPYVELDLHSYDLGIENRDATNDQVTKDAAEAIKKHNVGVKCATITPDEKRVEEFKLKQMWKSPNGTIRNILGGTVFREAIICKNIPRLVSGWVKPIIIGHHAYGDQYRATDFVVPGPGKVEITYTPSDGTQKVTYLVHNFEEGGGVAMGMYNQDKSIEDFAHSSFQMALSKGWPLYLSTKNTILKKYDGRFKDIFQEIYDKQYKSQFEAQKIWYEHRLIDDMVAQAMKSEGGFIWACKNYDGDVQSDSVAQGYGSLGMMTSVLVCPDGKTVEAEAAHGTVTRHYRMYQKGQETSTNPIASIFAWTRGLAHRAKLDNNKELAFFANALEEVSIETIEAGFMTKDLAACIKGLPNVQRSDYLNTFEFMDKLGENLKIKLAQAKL

[9] = tested on: Isocitrate dehydrogenase [NADP] cytoplasmic (Homo sapiens), O75874 [R132H]; test: (§6) Competitive inhibition of recombinant human C-terminal His8-tagged IDH1-R132H mutant expressed in Escherichia coli Rosetta cells assessed as inhibition of ketoreductase activity by measuring NADPH consumption preincubated for 10 mins followed by addition of NADPH and varying levels of alpha-KG as substrate in presence of constant Mg2+ concentration by fluorescence method
[10] = tested on: Isocitrate dehydrogenase [NADP] cytoplasmic (Homo sapiens), O75874 [R132H]; test: as §6, with “and” for “and varying levels of”, “varying levels of” for “constant”
[11] = Thermodynamic solubility of the compound in PBS at 100 uM and pH 7.4 measured after 18 hrs by UPLC-MS analysis; type: physicochemical; conditions: read-out: Therm_solubility
[12] = Octanol-phosphate buffer partition coefficient, log D of compound at pH 7.4 at 67 uM; type: physicochemical
[13] = Half life in mouse liver microsomes at 1 uM by LC-MS/MS analysis; type: ADME
[14] = Half life in human liver microsomes at 1 uM by LC-MS/MS analysis; type: ADME
[15] = Protein binding in mouse plasma at 5 uM measured after 5 hrs by rapid equilibrium dialysis method; type: ADME, cell-free; conditions: read-out: PPB (converted)
[16] = Protein binding in human plasma at 5 uM measured after 5 hrs by rapid equilibrium dialysis method; type: ADME, cell-free; conditions: read-out: PPB (converted)
[17] = Cytotoxicity against human HA1EM cells assessed as decrease in intracellular ATP levels up to 10 uM measured after 72 hrs by CellTiter-Glo assay; type: toxicity, cell-based
Outline: (§7)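 IDH1-R132H-overexpressing HA1E-M cells treated for 72 h. After media harvest, viability assessed by morphology and ATP levels. Values are normalized to DMSO controls, mean ± SD of three independent experiments each run in triplicate.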

[18] = Cytotoxicity against human HA1EM cells assessed as decrease in intracellular ATP levels at >10 uM measured after 72 hrs by CellTiter-Glo assay; type: toxicity, cell-based; outline: as §7
[19] = Cytotoxicity against human THP1 cells assessed as decrease in intracellular ATP levels up to 10 uM measured after 72 hrs by CellTiter-Glo assay; type: toxicity, cell-based; conditions: thp-1, 72 h
[20] = tested on: Isocitrate dehydrogenase [NADP] cytoplasmic (Homo sapiens), O75874 [R132H]; test: Inhibition of human C-terminal His8-tagged IDH1-R132H mutant expressed in Escherichia coli Rosetta cells assessed as inhibition of ketoreductase activity measured as NADPH consumption preincubated for 60 mins followed by addition of NADPH and alpha-KG as substrate measured after 50 mins using Mg2+ …
[21] = tested on: Isocitrate dehydrogenase [NADP] cytoplasmic (Homo sapiens), O75874 [R132H]; test: as §2, with “IDH1-R132H” for “IDH1-R132C”, “20” for “10”, “substrate in presence of Mg2+” for “substrate”, “spectrophotometric” for “fluorescence”
Outline: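 Orthogonal confirmation assay: IDH1-R132H ketoreductase activity with NADPH detected by absorbance. Positives retested in 8-point dose.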

[22] = tested on: Isocitrate dehydrogenase [NADP] cytoplasmic (Homo sapiens), O75874 [R132H]; test: Inhibition of human C-terminal His8-tagged IDH1-R132H mutant expressed in Escherichia coli Rosetta assessed as inhibition of ketoreductase activity by measuring NADPH consumption preincubated for 10 mins followed by addition of NADPH and alpha-KG as substrate by fluorescence method
Outline: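 Purified IDH1-R132H incubated with α-KG and NADPH; direct kinetic read of falling NADPH fluorescence, run in dose. Enzyme concentration kept below that of the screening assays so inhibitor stays far above enzyme. IC50 values are geometric means of at least three independent experiments.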

[23] = Cytotoxicity against human THP1 cells assessed as decrease in intracellular ATP levels at >10 uM measured after 72 hrs by CellTiter-Glo assay; type: toxicity, cell-based; conditions: thp-1, 72 h
[24] = Cytotoxicity against human U937 cells assessed as decrease in intracellular ATP levels up to 10 uM measured after 72 hrs by CellTiter-Glo assay; type: toxicity, cell-based; conditions: u-937, 72 h
[25] = Cytotoxicity against human U937 cells assessed as decrease in intracellular ATP levels at >10 uM measured after 72 hrs by CellTiter-Glo assay; type: toxicity, cell-based; conditions: u-937, 72 h
[26] = target: Isocitrate dehydrogenase [NADP], mitochondrial (Homo sapiens) (UniProt P48735); test: Inhibition of human C-terminal FLAG-tagged IDH2-R140Q mutant (1 to 452 residues) expressed in baculovirus infeceted sf9 cells assessed as inhibition of ketoreductase activity preincubated for 10 mins followed by addition of NADPH and alpha-KG as substrate by fluorescence method

Isocitrate dehydrogenase [NADP] cytoplasmic (Homo sapiens), O75874 [R132H], sequence (O75874 whole entry R132H): as above
Isocitrate dehydrogenase [NADP] cytoplasmic (Homo sapiens), O75874 [R132C], sequence (O75874 whole entry R132C): as the sequence (O75874 whole entry R132H) above, with H132C counted along it
Isocitrate dehydrogenase [NADP] cytoplasmic (Homo sapiens, UniProt O75874, R132C), sequence (O75874 2-414 R132C limits assumed): as the sequence (O75874 2-414 R132H limits assumed) above, with H131C counted along it
Isocitrate dehydrogenase [NADP] cytoplasmic (Homo sapiens, UniProt O75874), sequence (O75874 whole entry): as the sequence (O75874 whole entry R132H) above, with H132R counted along it

C[C@@H]1CN([C@@H](C)CO)S(=O)(=O)c2ccc(C#Cc3cccc(F)c3)cc2O[C@H]1CN(C)C(=O)NC1CCCCC1
inhibition [1]: Active | pIC50 [2]: 7.24 to 7.30 | pIC50 [3]: 5.60 | pIC50 [4]: < 4.70 | ΔTm [5]: 3.7 °C | ΔTm [6]: 1.4 °C | inhibition [7]: Dose-dependent effect | pEC50 [8]: 6.52 | inhibition [9]: Active | inhibition [10]: Active | solubility thermodynamic at 18 h, 100 µM [11]: 5 µM (≈ 2.86 µg/mL) | logD at 67 µM [12]: 5.19 | half-life at 1 µM [13]: 42 s | half-life at 1 µM [14]: 42 s | fraction unbound at 5 h, 5 µM [15]: 0.037 | fraction unbound at 5 h, 5 µM [16]: 0.005 | Activity [17]: Non-Toxic | Activity [18]: Toxic | Activity [19]: Non-Toxic | inhibition [20]: Active | inhibition [21]: Active | inhibition [22]: Active | Activity [23]: Toxic | Activity [24]: Non-Toxic | Activity [25]: Toxic | pIC50 [26]: < 4.70
